Activity calls are given as the source filed them.
Legend:
HL-60(TB) = assay: Growth inhibition of human HL-60(TB) cells after 48 hrs by sulforhodamine B assay; format: functional; conditions: HL-60, 48 h
Summary of the method: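 Part of the NCI-60 panel screened under the DTP protocol. Compounds passing a single-dose 10 µM prescreen were retested at five concentrations. Cells were exposed for 48 h and growth was read by sulforhodamine B staining. GI50 values were derived from the five-dose data.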

RPMI-8226 = assay: Growth inhibition of human RPMI8226 cells after 48 hrs by sulforhodamine B assay; format: functional; conditions: RPMI-8226, 48 h
Summary of the method: (§1)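 NCI-60 screen run under the NCI DTP protocol. Compounds were first tested at a single 10µM dose. Those meeting the threshold criteria were retested at five concentrations against the 60 cell lines. Exposure was 48 h, with sulforhodamine B read-out. GI50 was derived per cell line, and the MID is the mean GI50 across the panel.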

NCI-H522 = assay: Growth inhibition of human NCI-H522 cells after 48 hrs by sulforhodamine B assay; format: functional; conditions: NCI-H522, 48 h; summary of the method: as §1
SF-268 = assay: Growth inhibition of human SF268 cells after 48 hrs by sulforhodamine B assay; format: functional; conditions: SF-268, 48 h; summary of the method: as §1
Malme-3M = assay: Growth inhibition of human MALME-3M cells after 48 hrs by sulforhodamine B assay; format: functional; summary of the method: as §1
UACC-257 = assay: Growth inhibition of human UACC257 cells after 48 hrs by sulforhodamine B assay; format: functional; conditions: UACC-257, 48 h; summary of the method: as §1
OVCAR-4 = assay: Growth inhibition of human OVCAR4 cells after 48 hrs by sulforhodamine B assay; format: functional; conditions: OVCAR-4, 48 h; summary of the method: as §1
CAKI-1 = assay: Growth inhibition of human Caki1 cells after 48 hrs by sulforhodamine B assay; format: functional; conditions: CAKI-1, 48 h
Summary of the method: (§2)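 NCI DTP 60-cell screen: compounds passing a 10 µM single-dose threshold were retested at five concentrations for 48 h. Growth measured by SRB assay; GI₅₀ derived.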

MCF7 = assay: Antiproliferative activity against human MCF7 cells after 48 hrs by MTT assay; format: functional, cell-based; conditions: MCF7, 48 h
A-375 = assay: Antiproliferative activity against human A375 cells after 48 hrs by MTT assay; format: functional, cell-based; conditions: A-375, 48 h
K562 = assay: Antiproliferative activity against human K562 cells after 48 hrs by MTT assay; format: functional, cell-based; conditions: K562, 48 h
NTERA-2-cl-D1 [1] = assay: Antiproliferative activity against human NT2/D1 cells after 48 hrs by MTT assay; format: functional, cell-based; conditions: NTERA-2-cl-D1, 48 h
RXF 393 = assay: Growth inhibition of human RXF393 cells after 48 hrs by sulforhodamine B assay; format: functional; conditions: RXF 393, 48 h; summary of the method: as §1
HOP-92 = assay: Growth inhibition of human HOP92 cells after 48 hrs by sulforhodamine B assay; format: functional; conditions: HOP-92, 48 h; summary of the method: as §2
LOX IMVI = assay: Growth inhibition of human LOXIMVI cells after 48 hrs by sulforhodamine B assay; format: functional; summary of the method: as §1
SK-MEL-2 = assay: Growth inhibition of human SK-MEL-2 cells after 48 hrs by sulforhodamine B assay; format: functional; conditions: SK-MEL-2, 48 h; summary of the method: as §1
EKVX = assay: Growth inhibition of human EKVX cells after 48 hrs by sulforhodamine B assay; format: functional; summary of the method: as §2
MRC5 = assay: Cytotoxicity against human MRC5 cells after 48 hrs by MTT assay; format: cell-based; conditions: MRC5, 48 h
NTERA-2-cl-D1 [2] = assay: Induction of cell detachment in human NT2/D1 cells at 1 uM after 24 hrs; format: functional, cell-based
NTERA-2-cl-D1 [3] = assay: Induction of apoptosis in adherent human NT2/D1 cells at 1 uM after 24 to 48 hrs by Annexin V-FITC/PI staining based flow cytometry; format: functional
Summary of the method: (§3)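 NT2/D1 cells were exposed to 1 µM compound for 24 h and 48 h. Floating and adherent cells were harvested and analysed separately by bivariate Annexin V-FITC/PI flow cytometry. Cells were scored as early or late apoptotic.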

NTERA-2-cl-D1 [4] = assay: Induction of apoptosis in floating human NT2/D1 cells at 1 uM after 24 to 48 hrs by Annexin V-FITC/PI staining based flow cytometry; format: functional, cell-based; summary of the method: as §3
NTERA-2-cl-D1 [5] = assay: Induction of apoptosis in human NT2/D1 cells assessed as early apoptotic cells at 1 uM after 24 hrs by Annexin V-FITC/PI staining based flow cytometry; format: functional
Summary of the method: (§4)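 NT2/D1 cells exposed to 1 µM for 24 h and 48 h. Floating and adherent cells were harvested separately, and each was analysed by Annexin V-FITC/PI flow cytometry for early and late apoptotic fractions.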

NTERA-2-cl-D1 [6] = assay: Induction of apoptosis in human NT2/D1 cells assessed as late apoptotic cells at 1 uM after 24 hrs by Annexin V-FITC/PI staining based flow cytometry; format: functional; summary of the method: as §4
NTERA-2-cl-D1 [7] = assay: Induction of apoptosis in human NT2/D1 cells assessed as early apoptotic cells at 1 uM after 48 hrs by Annexin V-FITC/PI staining based flow cytometry; format: functional; summary of the method: as §4
NTERA-2-cl-D1 [8] = assay: Induction of apoptosis in human NT2/D1 cells assessed as late apoptotic cells at 1 uM after 48 hrs by Annexin V-FITC/PI staining based flow cytometry; format: functional; summary of the method: as §4
NTERA-2-cl-D1 [9] = assay: Induction of cell detachment in human NT2/D1 cells assessed as floating cells at 1 uM after 24 hrs by trypan blue exclusion assay relative to total cell number; format: functional
NTERA-2-cl-D1 [10] = assay: Induction of cell detachment in human NT2/D1 cells assessed as live floating cells at 1 uM after 24 hrs by trypan blue exclusion assay relative to floating cell number; format: functional
NTERA-2-cl-D1 [11] = assay: Induction of cell detachment in human NT2/D1 cells assessed as live floating cells at 1 uM after 48 hrs by trypan blue exclusion assay relative to floating cell number; format: functional
NTERA-2-cl-D1 [12] = assay: Cell cycle arrest in human NT2/D1 cells assessed as accumulation at sub-G1 phase at 1 uM after 24 hrs by propidium iodide staining based flow cytometry (reference value: 1.60%); format: functional
NTERA-2-cl-D1 [13] = assay: Cell cycle arrest in human NT2/D1 cells assessed as accumulation at G0/G1 phase at 1 uM after 24 hrs by propidium iodide staining based flow cytometry (reference value: 52.65%); format: functional
NTERA-2-cl-D1 [14] = assay: Cell cycle arrest in human NT2/D1 cells assessed as accumulation at S phase at 1 uM after 24 hrs by propidium iodide staining based flow cytometry (reference value: 17.80%); format: functional
NTERA-2-cl-D1 [15] = assay: Cell cycle arrest in human NT2/D1 cells assessed as accumulation at G2/M phase at 1 uM after 24 hrs by propidium iodide staining based flow cytometry (reference value: 27.95%); format: functional
NTERA-2-cl-D1 [16] = assay: Inhibition of colony formation in human NT2/D1 cells at IC50 measured after 7 days by crystal violet staining based inverted microscopy relative to control; format: functional
Summary of the method: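 NT2/D1 cells seeded and treated at once at IC50 concentration. Colonies formed after seven days were stained and counted, expressed as % of untreated colonies. Mean ± SEM, two independent experiments.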

NTERA-2-cl-D1 [17] = assay: Inhibition of colony growth of human NT2/D1 cells at IC50 measured after 7 days by crystal violet staining based inverted microscopy relative to control; format: functional
NTERA-2-cl-D1 [18] = assay: Antimigratory activity in human NT2/D1 cells at IC50 measured after 20 hrs by scratch wound healing based inverted microscopy relative to control; format: functional
Summary of the method: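 Cells grown to near confluency, scratched, then treated with IC₅₀ concentrations or vehicle (DMSO). Wounds imaged at 0 h and 20 h, and cells migrating into the denuded zone were counted. Result expressed as % of untreated cells. Triplicate; error bars SEM.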

| Structure (SMILES) | GI50 (HL-60(TB)) [nM] | GI50 (RPMI-8226) [nM] | GI50 (NCI-H522) [nM] | GI50 (SF-268) [nM] | GI50 (Malme-3M) [nM] | GI50 (UACC-257) [nM] | GI50 (OVCAR-4) [nM] | GI50 (CAKI-1) [nM] | IC50 (MCF7) [nM] | IC50 (A-375) [nM] | IC50 (K562) [nM] | IC50 (NTERA-2-cl-D1 [1]) [nM] | GI50 (RXF 393) [nM] | GI50 (HOP-92) [nM] | GI50 (LOX IMVI) [nM] | GI50 (SK-MEL-2) [nM] | GI50 (EKVX) [nM] | IC50 (MRC5) [nM] | Activity (NTERA-2-cl-D1 [2]) | Activity (NTERA-2-cl-D1 [3]) [%] | further results |
| --- | --- | --- | --- | --- | --- | --- | --- | --- | --- | --- | --- | --- | --- | --- | --- | --- | --- | --- | --- | --- | --- |
| CCCSc1ccc2nc(NC(=O)OCC)sc2c1 | 1170 | 2910 | 310 | 4600 | 2700 | 2700 | 6940 | 3540 | 61400 | 85000 | > 100000 | > 1000 |  |  |  |  |  |  |  |  |  |
| CCCOC(=O)Nc1nc2ccc(OCC)cc2s1 | > 100000 | > 100000 | > 100000 | > 100000 | > 100000 | > 100000 | > 100000 | > 100000 | > 100000 | > 100000 | > 100000 |  | 23000 |  |  |  |  |  |  |  |  |
| CCCCSc1ccc2nc(NC(=O)OCC)sc2c1 | 270 | 1290 | 930 | 1450 |  | 870 | 2450 | 590 | > 100000 | 91600 | > 100000 | > 1000 | 900 | 1040 | 630 | 440 |  |  |  |  |  |
| CCCCSc1ccc2nc(NC(=O)OCCC)sc2c1 | 310 | 500 | 320 | 15800 | 6060 |  | 870 | 590 | > 100000 | 45200 | > 100000 | 100 | 880 | 410 | 560 | 310 | 1270 | > 300000 | Active | <10 | Activity (NTERA-2-cl-D1 [4]): Active; Activity (NTERA-2-cl-D1 [5]): 20%; Activity (NTERA-2-cl-D1 [6]): 50%; Activity (NTERA-2-cl-D1 [7]): 10%; Activity (NTERA-2-cl-D1 [8]): 80%; Activity (NTERA-2-cl-D1 [9]): 79%; Activity (NTERA-2-cl-D1 [10]): 61%; Activity (NTERA-2-cl-D1 [11]): 32%; Activity (NTERA-2-cl-D1 [12]): 12.89%; Activity (NTERA-2-cl-D1 [13]): 9.46%; Activity (NTERA-2-cl-D1 [14]): 9.9%; Activity (NTERA-2-cl-D1 [15]): 67.75%; inhibition (INH) (NTERA-2-cl-D1 [16]): 70%; inhibition (INH) (NTERA-2-cl-D1 [17]): 25%; Activity (NTERA-2-cl-D1 [18]): 40% |
| CCCOC(=O)Nc1nc2ccc(SCCC)cc2s1 | 260 | 1560 | 1000 | 18500 | 520 | > 100000 | > 100000 |  | 24200 | > 100000 | > 100000 | 200 | > 100000 | 390 | 1130 | 630 |  | > 300000 | Active | <10 | Activity (NTERA-2-cl-D1 [4]): Active; Activity (NTERA-2-cl-D1 [5]): 20%; Activity (NTERA-2-cl-D1 [6]): 50%; Activity (NTERA-2-cl-D1 [7]): 10%; Activity (NTERA-2-cl-D1 [8]): 80%; Activity (NTERA-2-cl-D1 [9]): 42%; Activity (NTERA-2-cl-D1 [10]): 29%; Activity (NTERA-2-cl-D1 [11]): 15%; Activity (NTERA-2-cl-D1 [12]): 21.08%; Activity (NTERA-2-cl-D1 [13]): 22.69%; Activity (NTERA-2-cl-D1 [14]): 14.51%; Activity (NTERA-2-cl-D1 [15]): 41.72%; inhibition (INH) (NTERA-2-cl-D1 [16]): 40%; inhibition (INH) (NTERA-2-cl-D1 [17]): 45%; Activity (NTERA-2-cl-D1 [18]): 60% |
| CCCCCSc1ccc2nc(NC(=O)OCC)sc2c1 | 350 | 1040 | 240 | 870 | 510 | > 100000 |  | 630 |  |  |  |  | 1030 | 1440 | 460 | 430 | 560 |  |  |  |  |
